Test results: ChEMBL document CHEMBL4819003, “Optimization of novel oxidative DIMs as Nur77 modulators of the Nur77-Bcl-2 apoptotic pathway” (Eur J Med Chem, 2021)
Activity calls are given as the source filed them. The calls are words filed in the database; no cut-off is given here.

Tests used:
HCT-116 = assay: Induction of apoptosis in human HCT-116 cells assessed as PARP cleavage at 0.5 uM measured after 6 hrs by western blot assay; format: functional, cell-based
Summary of the method: (§1)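 Cells exposed to 0.5 µM for 6 h. Lysates resolved by SDS-PAGE and blotted to PVDF, blocked in 5% milk/TBST, probed with primary antibodies at 1:1000, ECL detection. Apoptosis scored as the densitometric ratio of cleaved PARP band to intact PARP band; mean ± SD, n = 3.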

[1] = biological target: T1, Nuclear receptor subfamily 4immunitygroup A member 1 (Homo sapiens, UniProt P22736); assay: Modulation of Myc-Nur77-LBD (unknown origin) transfected in human HEK293T cells assessed as induction of Myc-Nur77 mitochondrial targeting by measuring increase in Myc-Nur77 accumulation in mitochondria at 0.5 uM measured after 2 hrs by Mito-tracker dye based confocal microscopy method; settings: filed as modulator
T1 sequence (P22736 whole entry, the tested form may be a part): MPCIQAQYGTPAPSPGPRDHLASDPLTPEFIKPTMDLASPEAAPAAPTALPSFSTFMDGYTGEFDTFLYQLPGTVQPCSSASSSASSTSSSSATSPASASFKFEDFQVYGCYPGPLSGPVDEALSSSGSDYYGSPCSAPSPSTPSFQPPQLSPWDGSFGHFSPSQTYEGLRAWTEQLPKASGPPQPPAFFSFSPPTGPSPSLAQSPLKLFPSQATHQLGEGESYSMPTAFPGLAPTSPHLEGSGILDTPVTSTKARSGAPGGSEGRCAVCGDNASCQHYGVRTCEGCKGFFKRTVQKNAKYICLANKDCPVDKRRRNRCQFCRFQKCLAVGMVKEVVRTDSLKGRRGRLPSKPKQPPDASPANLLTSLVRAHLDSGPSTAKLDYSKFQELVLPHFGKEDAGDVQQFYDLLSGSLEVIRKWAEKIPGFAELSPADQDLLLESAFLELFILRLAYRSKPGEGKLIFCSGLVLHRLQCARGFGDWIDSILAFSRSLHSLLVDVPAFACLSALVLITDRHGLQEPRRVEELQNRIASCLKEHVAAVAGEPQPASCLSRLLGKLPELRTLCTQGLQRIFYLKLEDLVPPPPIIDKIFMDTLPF
Summary of the method: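 HEK293T cells transfected with Myc-Nur77-LBD were given 0.5 μM compound for 2 h, stained with Mito-Tracker and immunostained. Nur77 mitochondrial localisation was visualised by confocal microscopy.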

Mus musculus = assay: Antitumour activity against FVB/N mammary tumor MMTV-PyMT mouse model assessed as inhibition of tumour growth at 3 mg/kg, po administered daily for 14 days; format: functional, organism-based; settings: time 14.0 day
Summary of the method: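 Female MMTV-PyMT transgenic mice (FVB/N background), 12 weeks old, randomized n = 6 per group; daily oral gavage 3 mg/kg for 14 days. Dosing solution: DMSO stock diluted in normal saline with 5.0% (V/V) Tween-80 to 3 mg/mL. Tumours weighed at end; mean ± SD, Student's t-test versus untreated controls.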

MDA-MB-231 = assay: Induction of apoptosis in human MDA-MB-231 cells assessed as PARP cleavage at 0.5 uM measured after 6 hrs by western blot assay; format: functional, cell-based; summary of the method: as §1
MEF [2] = assay: Induction of apoptosis in mouse MEF cells deficient in Bcl2 assessed as PARP cleavage at 0.5 uM measured after 6 hrs by Western blot assay; format: functional, cell-based
Summary of the method: (§2)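 Wild-type, Nur77−/− or Bcl-2−/− mouse embryonic fibroblasts grown in DMEM with 10% FBS and treated with 0.5 µM for 6 h. PARP cleavage detected by western blot, primary antibodies at 1:1000, ECL.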

[3] = biological target: T1, Nuclear receptor subfamily 4immunitygroup A member 1; assay: Modulation of Myc-Nur77 (unknown origin) transfected in human HEK293T cells assessed as induction of Myc-Nur77 mitochondrial targeting by measuring increase in Myc-Nur77 accumulation in mitochondria at 0.5 uM measured after 2 hrs by western blot analysis; settings: filed as modulator
Summary of the method: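 HEK293T cells transfected with Myc-Nur77 were exposed to 0.5 μM compound for 2 h. Cells were homogenised in sucrose Buffer D; 500 g then 5000 g spins gave a mitochondrial pellet. Whole-cell and mitochondrial fractions were western blotted for Myc-Nur77, with PARP and Tom20 as fraction-purity markers.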

SW-620 = assay: Induction of apoptosis in human SW-620 cells assessed as PARP cleavage at 0.5 uM measured after 6 hrs by western blot assay; format: functional, cell-based; summary of the method: as §1
BT-549 = assay: Induction of apoptosis in human BT-549 cells assessed as PARP cleavage at 0.5 uM measured after 6 hrs by western blot assay; format: functional, cell-based; summary of the method: as §1
MEF [4] = assay: Induction of apoptosis in wild type mouse MEF cells assessed as PARP cleavage at 0.5 uM measured after 6 hrs by western blot assay; format: functional, cell-based; summary of the method: as §2

Activity [1]: Active
Activity [3]: Active
SMILES: FC(F)(F)c1ccc([C+](c2c[nH]c3ccccc23)c2c[nH]c3ccccc23)cc1
Activity (HCT-116): Active
Activity (Mus musculus): Active
Activity (MDA-MB-231): Active
Activity (MEF [2]): inactive
Activity (SW-620): Active
Activity (BT-549): Active
Activity (MEF [4]): Active
